Compounds with a hit are over-represented: about 1.8% of the library has one in this group of screens.
DAGLB inh = DAGLB lipase inhibitors, primary screen, biochemical, fluorescence, HTS | Diacylglycerol lipase-beta (Homo sapiens), Q8NCG7 | HEK293T DAGLB membrane lysate, EnzChek fluorogenic substrate | inhibition, % at 5.17 µM | 340,000 tested, 0.059% active | AID 504411, 2011; in the data active = inhibition above about 34%
Target sequence (Q8NCG7 whole entry, looked up): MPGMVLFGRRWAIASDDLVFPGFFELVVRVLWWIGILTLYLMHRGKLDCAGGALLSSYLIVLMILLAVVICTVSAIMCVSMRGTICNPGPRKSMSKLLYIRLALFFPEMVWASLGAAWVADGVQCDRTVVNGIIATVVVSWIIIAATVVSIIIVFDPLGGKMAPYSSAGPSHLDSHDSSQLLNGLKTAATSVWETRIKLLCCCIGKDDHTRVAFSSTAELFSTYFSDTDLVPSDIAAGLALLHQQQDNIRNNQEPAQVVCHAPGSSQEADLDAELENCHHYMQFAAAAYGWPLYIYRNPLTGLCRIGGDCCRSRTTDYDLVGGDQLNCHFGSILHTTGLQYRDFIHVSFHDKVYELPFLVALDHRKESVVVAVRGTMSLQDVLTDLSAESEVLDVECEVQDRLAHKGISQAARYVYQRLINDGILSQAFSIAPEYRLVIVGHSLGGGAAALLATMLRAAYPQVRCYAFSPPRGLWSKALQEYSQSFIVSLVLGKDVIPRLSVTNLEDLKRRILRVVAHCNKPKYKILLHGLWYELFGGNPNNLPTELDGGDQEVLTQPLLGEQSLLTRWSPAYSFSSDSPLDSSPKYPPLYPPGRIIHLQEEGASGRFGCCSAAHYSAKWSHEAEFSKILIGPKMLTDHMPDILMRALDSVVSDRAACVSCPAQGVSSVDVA
Cneo AK release = Cryptococcus neoformans cell lysis inducers, primary screen, AK release luminescence, single concentration | lysis activity, % at 15 µM | 360,000 tested, 0.2% active | C. neoformans lysis, adenylate kinase release luminescence, 4 h; normalised: neutral wells 0, clomiphene wells 100;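 active = mean lysis activity across replicates of at least 80%, whatever share of replicates individually reach that level; inactive = mean lysis activity below 80%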
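Schedule: static 4 h at 37 °C with compound, 1 h detection; system: C. neoformans cells; benchmarks: Clomiphene as positive control; buffer or medium: fresh YPD medium; measure: luminescence rise reflecting yeast cell lysis; measured by: luminescent adenylate kinase detection reagent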
SKN-1 inh = suppressors of acrylamide-induced Pgst-4::GFP reporter in worms, primary screen, SKN-1 inhibitor project, whole organism, uHTS, GFP/RFP fluorescence ratio, strain VP596 | 360,000 tested, 0.49% active | C. elegans VP596 Pgst-4::GFP/RFP ratio, 24 h | inhibition, % at 21.8 µM | AID 624304, 2012;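 active = interference check ratio from 0.5 to 1.5 plus GFP to RFP signal ratio inhibition reaching or exceeding a fixed threshold, cut at about 30% in these data, passing the limit was not always enough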
MT1-MMP act inh = blockers of MT1-MMP proenzyme processing, primary screen, HT1080 RFP-PRO-GFP cells, GFP/RFP fluorescence. GFP/RFP ratio fluorescence, overnight; percent of plate control window, DMSO zero. Matrix metalloproteinase-14 (Homo sapiens), P50281. GFP/RFP ratio change, % at 20 µM. 360,000 tested, 0.061% active. AID 651647, 2012;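 active = GFP/RFP ratio change of at least 30% with cell ATP level not reduced by more than half and red fluorescence within 50% of control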
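system = RFP-PRO-GFP reporter HT1080 cells | dosing = 20 µM single dose, 1% DMSO | timing = overnight cell settling, then overnight compound exposure, 37 °C, 5% CO2 | read-out basis = GFP/RFP fluorescence ratio | controls = DMSO and RFP-L50D-GFP cell wells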
rRNA inh HTS = reduced GFP signal of wild-type E. coli, primary screen, bacterial rRNA inhibitor project, GFP/RFP fluorescence, OD600, single point; GFP signal change (wild-type ribosome), % (no concentration beside the values); 350,000 tested, 1.6% active; AID 720706, 2013; E. coli WT GFP vs humanized-ribosome RFP mutants, 24 h; hits give low values; DMSO median 0, no signal -100;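 active = significant combined selectivity score with lowered wild-type GFP, culture density cut under 30%, mutant RFP and density less affected; inactive = any of these conditions unmet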
iPSC survival up = enhancers of single-cell hiPSC survival, primary screen, ATPlite luminescence; survival enhancement, % at 20 µM; 100% = ROCK inhibitor wells, 0% = DMSO; AID 602274, 2012; 360,000 tested, 0.044% active; in the data active = survival enhancement above about 18%;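 note: cells exposed to compounds for 16 hours before the ATP read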
Each line names hits and unclear results; the compound was inactive in the other large screens.

CC(=O)c1cccc(NC(=O)C2=CC(c3cccs3)=NS(=O)(=O)N2C)c1	rRNA inh HTS -19.5
CO[C@H]1CN(C)C(=O)c2cc(NC(C)=O)ccc2OC[C@@H](C)N(Cc2ccccc2C(=O)O)C[C@H]1C	none (no result: DAGLB inh, SKN-1 inh, MT1-MMP act inh, iPSC survival up)
CCC(C(=O)NC1CCCC1)n1c(-c2ccncc2)nc2ccccc21 (stereo not drawn)	none (no result: DAGLB inh, Cneo AK release, iPSC survival up)
CCn1c(-c2ccc3[nH]c(C)c(C)c3c2)n[nH]c1=S	none
CCOC(=O)c1ccc(NC(=O)COc2ccccc2CNCCc2ccccc2)cc1	none (no result: Cneo AK release)
Cc1cc(Br)cn2c(Cc3cccc(F)c3)c(-c3ccc(Cl)cc3)nc12	rRNA inh HTS -31.5 (no result: DAGLB inh)
O=C(Nc1ccc2c(c1)[C@@H]1C[C@H](CC(=O)N3CCCCC3)O[C@H](CO)[C@@H]1O2)NC1CCCCC1	none (no result: DAGLB inh, Cneo AK release, SKN-1 inh, MT1-MMP act inh, iPSC survival up)
Cc1ccc(S(=O)(=O)N2C[C@H](O)COC[C@H]3O[C@@H](CC(=O)NCc4ccc5c(c4)OCO5)CC[C@@H]32)cc1	none (no result: DAGLB inh, SKN-1 inh, MT1-MMP act inh, iPSC survival up)
C[C@@H]1CN([C@@H](C)CO)C(=O)c2c(c3ccccc3n2C)-c2ccccc2CO[C@@H]1CN(C)Cc1cccc2c1OCCCO2	none (no result: DAGLB inh, Cneo AK release, SKN-1 inh, MT1-MMP act inh, iPSC survival up)
COc1ccc(CC(=O)Nc2nc(-c3cc(OC)ccc3OC)cs2)cc1	rRNA inh HTS -21.8 (no result: Cneo AK release)
O=S(=O)(c1cccc2cccnc12)N1CCN(Cc2ccc(OCCO)cc2)CC1	none (no result: DAGLB inh, SKN-1 inh, MT1-MMP act inh, rRNA inh HTS, iPSC survival up)
CCC(C)(C)c1nnc(NC(=O)CCC2CCCCC2)s1	SKN-1 inh 35.7 (no result: DAGLB inh)
CC(C)(C)c1ccc(OCCC(=O)OCC(=O)NCc2ccccc2)cc1	rRNA inh HTS -34
COc1ccc(OC)c(-c2csc(NC(=O)COC(=O)C3(C)CC3(Cl)Cl)n2)c1 (stereo not drawn)	rRNA inh HTS -20.6
O=C(C[C@@H]1CC[C@@H]2[C@H](COC[C@H](O)CN2C(=O)c2ccc(F)cc2)O1)Nc1nccs1	none (no result: DAGLB inh, SKN-1 inh, MT1-MMP act inh, iPSC survival up)
O=C(/C=C/c1ccc([N+](=O)[O-])cc1)c1ccccc(=O)c1O	rRNA inh HTS -14.2 (no result: Cneo AK release)
O=C(O)c1ccc(S(=O)(=O)N(Cc2ccc(F)cc2)C2CCCCC2)cc1	rRNA inh HTS -22
O=C(NN=Cc1c(O)ccc2ccccc12)C1CC1	rRNA inh HTS -16.8
COCCNC(=O)c1cc2c(-c3ccc(Cl)cc3)nn(C)c2s1	rRNA inh HTS -26.9
CN(Cc1ccc(F)cc1)Cc1nc(-c2ccccc2)no1	none
C[C@H](NC(=O)C[C@H]1C[C@H]2c3cc(NC(=O)C4CCC4)ccc3O[C@H]2[C@H](CO)O1)c1ccccc1	none (no result: DAGLB inh, SKN-1 inh, MT1-MMP act inh, iPSC survival up)
CC(=O)N1CCC(=NNc2nc3ccccc3[nH]2)CC1	rRNA inh HTS -18.1 (no result: DAGLB inh)
C[C@@H]1CCCCO[C@@H](CN(C)C(=O)Nc2ccc3c(c2)OCO3)[C@@H](C)CN([C@H](C)CO)C(=O)c2cc(NC(=O)Nc3cccc4ccccc34)ccc2O1	Cneo AK release 105.1 (no result: DAGLB inh, SKN-1 inh, MT1-MMP act inh, iPSC survival up)
COc1cc(OC)c(OC)cc1CN1CCCC(C(=O)c2sccc2C)C1 (stereo not drawn)	none
C[C@H](CO)N1C[C@H](C)[C@@H](CN(C)Cc2ccncc2)Oc2ccc(NC(=O)NC3CCCCC3)cc2CC1=O	none (no result: DAGLB inh, SKN-1 inh, MT1-MMP act inh, iPSC survival up)
Cc1ccc2nc3c(cc(S(=O)(=O)c4ccccc4)c(=N)n3Cc3ccco3)c(=O)n2c1	rRNA inh HTS -21.1
Cc1cccn2c(=O)c(C=Nc3ccccc3)c(NCc3ccco3)nc12	SKN-1 inh 40.8 (no result: rRNA inh HTS)
O=C(N/N=C/C=C/c1ccccc1[N+](=O)[O-])c1cc(-c2ccccc2)n[nH]1	rRNA inh HTS -34.3 (no result: Cneo AK release)
COc1cccc(CN2[C@@H](CO)[C@H](c3ccccc3)C23CN(Cc2ccccc2OC)C3)c1	none (no result: DAGLB inh, Cneo AK release, SKN-1 inh, MT1-MMP act inh, iPSC survival up)
O=C(c1ccc(Cl)cc1)N1CCN(c2ccc(F)cc2)CC1	none (no result: rRNA inh HTS)
O=C(COc1cc2oc(=O)c3c(c2cc1Cl)CCCC3)NCC1CCC(C(=O)O)CC1 (stereo not drawn)	rRNA inh HTS -22.9
N#C/C(=N\Nc1ccc(Br)cc1)C(=N)N1CCOCC1	rRNA inh HTS -26.4
COc1cc(N/N=C(\C)c2ccc(O)c(C)c2)nc(-c2ccccc2)n1	rRNA inh HTS -37.0 (no result: Cneo AK release)
C[C@@H]1CN([C@@H](C)CO)C(=O)Cc2cc(N(C)C)ccc2O[C@@H]1CN(C)C(=O)Nc1ccc(C(F)(F)F)cc1	none (no result: DAGLB inh, SKN-1 inh, MT1-MMP act inh, iPSC survival up)
CNC(=O)C[C@@H]1CC[C@@H]2[C@H](COC[C@H](O)CN2S(=O)(=O)c2cccc(Cl)c2)O1	Cneo AK release 100 (no result: DAGLB inh, SKN-1 inh, MT1-MMP act inh, iPSC survival up)
O=C(O)c1ccc(-c2noc(-c3cccc(Cl)c3)n2)cc1	rRNA inh HTS -23
Cn1cccc1-c1cc(C(=O)N/N=C/c2ccccc2Cl)[nH]n1	rRNA inh HTS -22.4
CCOC(=O)Cc1csc(SCC(=O)Nc2cc(Cl)ccc2Oc2ccccc2)n1	none (no result: Cneo AK release, rRNA inh HTS)
COC(=O)c1ccc(-n2nnnc2SC)cc1	none (no result: rRNA inh HTS)
CC(=O)Nc1nn(C)c2nc3cc(C)ccc3cc12	none (no result: rRNA inh HTS)
CCC(C)NC(=O)N1c2ccccc2Sc2ccccc21 (stereo not drawn)	rRNA inh HTS -31.4 (no result: Cneo AK release)
COCCCNC(=O)c1ccccc1Oc1ccccc1	none (no result: rRNA inh HTS)
CCOC(=O)c1csc(NC(=O)c2cc(=O)c3ccccc3o2)n1	rRNA inh HTS -25.9 (no result: Cneo AK release)
CO[C@H]1CN(C)C(=O)c2ccc(NC(=O)Nc3cc(F)ccc3F)cc2OC[C@@H](C)N(C(=O)c2cnccn2)C[C@@H]1C	none (no result: DAGLB inh, SKN-1 inh, MT1-MMP act inh, iPSC survival up)

Source: PubChem (several laboratories)
